Data on 3 molecules can be found in ChEMBL document CHEMBL1122158, “Agents with potential specificity against melanotic melanoma” (1982).

Experiment [1] has as its system B16. Put plainly: In vivo antitumor activity against B-16 Melanoma after intraperitoneal tumor implantation and then intraperitoneal administration of 100 mg/kg of dose. The class given is functional, Mus musculus. The method in brief: (§1)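 B-16 melanoma was implanted intraperitoneally and dosed per NCI protocols. Intraperitoneal treatment began 24 h after implant and was given once daily on days 1-9. Activity was expressed as % T/C, with T/C ≥ 125% taken as statistically significant.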

The subject of experiment [2] is B16. Put plainly: In vivo antitumor activity against B-16 Melanoma after intraperitoneal tumor implantation and then intraperitoneal administration of 150 mg/kg of dose. It counts as functional, Mus musculus. In a few lines:
as §1

The subject of experiment [3] is B16. Kind of experiment: In vivo antitumor activity against B-16 Melanoma after intraperitoneal tumor implantation and then intraperitoneal administration of 75 mg/kg of dose. It counts as functional, Mus musculus. The method in brief: as §1
For experiment [4], the system named is KB. Put plainly: In vitro effective dose that causes 50% inhibition of growth of KB cell line - human epidermoid carcinoma of the nasopharynx. The class given is functional. Conditions: read-out: ED50 (the source's name).
For experiment [5], the system named is M2R. Put plainly: In vitro effective dose that causes 50% inhibition of growth of M2R cell line - amelanotic melanoma. The class given is functional. Conditions: Mus musculus, in the assay text read “melanotic melanoma” for “amelanotic melanoma”, read-out: ED50 (the source's name). The method in brief: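 1 × 10^4 cells seeded in a 1:1 DMEM/Ham's F-12 medium with 1.2 g/L NaHCO3, 15 mM HEPES and 10% fetal bovine serum, at 37 °C in 5% CO2. After 24 h, the medium was replaced with fresh medium holding the test agent at various concentrations. Growth was followed for at least 3 more days by trypsinizing and Coulter counting. Net cell increase was expressed as % of control when controls had grown 8-fold.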

The subject of experiment [6] is A2 (Mus musculus). Put plainly: In vitro effective dose that causes 50% inhibition of growth of A2 cell line - amelanotic melanoma. The following applies: read-out: ED50 (the source's name).
The test system of experiment [7] is PS. Kind of experiment: In vitro effective dose that causes 50% inhibition of growth of PS cell line - P388 lymphocytic leukemia. Conditions: Mus musculus, read-out: ED50 (the source's name).

Regarding `NC(CCCNc1cccc(O)c1)C(=O)O` (stereo unspecified), the T/C in experiment [1] is given as 87%; in experiment [2], 82%; in experiment [3], 104%. The EC50 in experiment [4] is 300 µM; in experiment [5], above 100 µM; in experiment [6], above 100 µM; in experiment [7], 300 µM.

In the case of `NC(CCCNc1ccc(O)cc1)C(=O)O` (stereo unspecified), the T/C in experiment [1] came to 98%; in experiment [2], 106%; in experiment [3], 122%. The EC50 stood at 120 µM in experiment [4], 13 µM in experiment [5], 22 µM in experiment [6] and 9.5 µM in experiment [7].

For `NC(CNc1ccc(O)cc1)C(=O)O` (stereo unspecified), the T/C in experiment [1] is recorded as 103%; in experiment [2], 101%; in experiment [3], 111%. Also, the EC50 in experiment [4] is 140 µM; in experiment [5] it was 24 µM; in experiment [6] it was 54 µM; in experiment [7] it was 32 µM.
